Here are results for five compounds from ChEMBL document CHEMBL1132699, “Synthesis and biological evaluation of 2',3'-didehydro-2',3'- dideoxy-5-fluorocytidine (D4FC) analogues: discovery of carbocyclic nucleoside triphosphates with potent inhibitory activity against HIV-1 reverse transcriptase” (J Med Chem, 1999).

The first test concerns 9L. The test can be described thus: The compound was tested in vitro for anticancer activity against 9L cells. The settings on record: Rattus norvegicus. Type of test: functional, cell-based. Put shortly: (§1)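 Growth inhibition in human or rat tumour cell lines. Cells cultured with drug in 96-well plates for 5 days (LNCaP, SK-MES-1), 4 days (CEM, MCF-7, SK-MEL-28, HepG2, 9L) or 3 days (PC-3). Solvent-exposed untreated cells served as negative control. Viable, actively metabolizing cells were read by MTT assay. DMSO stocks (40 mM) were diluted in growth medium. IC50 in μM.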
For orientation: IC50 means the midpoint of a concentration-inhibition curve. `O=c1[nH]c(=O)n([C@@H]2C=C[C@@H](CO)O2)cc1F` displayed an IC50 of 2400 nM.

The test system of a further test is MCF7. The test can be described thus: Tested in vitro for anticancer activity against MCF-7 cells. The test is classed as functional, cell-based. The settings on record: Homo sapiens.
In turn, `O=C1NC(O)C(F)=CN1[C@H]1C=C[C@@H](CO)O1` (some centres not stated) showed an IC50 of 54.1 µM.

Turning to `Nc1nc(=O)n([C@H]2C=C[C@@H](CO)O2)cc1I`, the 50% inhibitory concentration (IC50) is above 100 µM.

`CCCCC(=O)OC[C@@H]1C=C[C@H](n2cc(F)c(N)nc2=O)O1` registered an IC50 above 100 µM.

As for `Nc1nc(=O)n([C@@H]2C=C[C@H](CO)O2)cc1F` [ELVUCITABINE], the IC50 was 82.8 µM.

`O=c1[nH]c(=O)n([C@@H]2C=C[C@@H](CO)O2)cc1F` had an IC50 of 67.3 µM.

For the next test, the system named is Vero. The test can be described thus: Tested in vitro for cytotoxicity against Vero cells. The settings on record: Chlorocebus sabaeus. The test is classed as functional, cell-based.
`O=C1NC(O)C(F)=CN1[C@H]1C=C[C@@H](CO)O1` (some centres not stated) displayed an IC50 of 7.9 µM.

The compound `Nc1nc(=O)n([C@H]2C=C[C@@H](CO)O2)cc1I` yielded an IC50 above 100 µM.

Turning to `CCCCC(=O)OC[C@@H]1C=C[C@H](n2cc(F)c(N)nc2=O)O1`, the half-maximal inhibitory concentration (IC50) was above 100 µM.

In turn, `Nc1nc(=O)n([C@@H]2C=C[C@H](CO)O2)cc1F` [ELVUCITABINE] returned an IC50 of 9.4 µM.

The compound `O=c1[nH]c(=O)n([C@@H]2C=C[C@@H](CO)O2)cc1F` returned an IC50 of 3 µM.

In another test the test system is HepG2. The test can be described thus: Tested in vitro for anticancer activity against HepG2 cells. Type of test: functional, cell-based. The settings on record: Homo sapiens.
Compound `O=C1NC(O)C(F)=CN1[C@H]1C=C[C@@H](CO)O1` (some centres not stated) came in with an IC50 of 59.3 µM.

Regarding `Nc1nc(=O)n([C@H]2C=C[C@@H](CO)O2)cc1I`, the half-maximal inhibitory concentration (IC50) was above 100 µM.

For the compound `CCCCC(=O)OC[C@@H]1C=C[C@H](n2cc(F)c(N)nc2=O)O1`, the IC50 was above 100 µM.

The compound `Nc1nc(=O)n([C@@H]2C=C[C@H](CO)O2)cc1F` [ELVUCITABINE] had an IC50 of 118 µM.

Consider `O=c1[nH]c(=O)n([C@@H]2C=C[C@@H](CO)O2)cc1F`, for which 37.1 µM corresponded to half-maximal inhibition (IC50).

The test system of a further test is SK-MES-1. The test can be described thus: Tested in vitro for anticancer activity against SK-MES-1 cells. The test is classed as functional, cell-based. The settings on record: Homo sapiens.
`O=C1NC(O)C(F)=CN1[C@H]1C=C[C@@H](CO)O1` (some centres not stated): the IC50 was 4.2 µM.

As for `Nc1nc(=O)n([C@H]2C=C[C@@H](CO)O2)cc1I`, the 50% inhibitory concentration (IC50) was above 100 µM.

Regarding `CCCCC(=O)OC[C@@H]1C=C[C@H](n2cc(F)c(N)nc2=O)O1`, the half-maximal inhibitory concentration (IC50) was above 100 µM.

As to `Nc1nc(=O)n([C@@H]2C=C[C@H](CO)O2)cc1F` [ELVUCITABINE], 99.1 µM corresponded to half-maximal inhibition (IC50).

Turning to `O=c1[nH]c(=O)n([C@@H]2C=C[C@@H](CO)O2)cc1F`, the half-inhibitory concentration (IC50) was found to be 10 µM.

For the next test, the system named is SK-MEL-28. As to the kind of experiment: Tested in vitro for anticancer activity against SK-MEL-28 cells. As to conditions: Homo sapiens. Type of test: functional, cell-based.
As for `O=C1NC(O)C(F)=CN1[C@H]1C=C[C@@H](CO)O1` (some centres not stated), inhibition was half-maximal at 21.7 µM (IC50).

Turning to `Nc1nc(=O)n([C@H]2C=C[C@@H](CO)O2)cc1I`, the IC50 is above 100 µM.

In turn, `CCCCC(=O)OC[C@@H]1C=C[C@H](n2cc(F)c(N)nc2=O)O1` gave a half-maximal inhibitory concentration (IC50) above 100 µM.

`Nc1nc(=O)n([C@@H]2C=C[C@H](CO)O2)cc1F` [ELVUCITABINE] gave a 50% inhibitory concentration (IC50) above 100 µM.

Take `O=c1[nH]c(=O)n([C@@H]2C=C[C@@H](CO)O2)cc1F`: half-maximal inhibition (IC50) required 9.8 µM.

The next test has as its system LNCaP. The test can be described thus: Tested in vitro for anticancer activity against LNCaP cells. The test is classed as functional, cell-based. The settings on record: Homo sapiens.
In turn, `O=C1NC(O)C(F)=CN1[C@H]1C=C[C@@H](CO)O1` (some centres not stated) had an IC50 of 67.8 µM.

`Nc1nc(=O)n([C@H]2C=C[C@@H](CO)O2)cc1I` came in with a half-inhibitory concentration (IC50) above 100 µM.

`CCCCC(=O)OC[C@@H]1C=C[C@H](n2cc(F)c(N)nc2=O)O1` displayed an IC50 above 100 µM.

For the compound `Nc1nc(=O)n([C@@H]2C=C[C@H](CO)O2)cc1F` [ELVUCITABINE], the IC50 was determined as 55.2 µM.

Compound `O=c1[nH]c(=O)n([C@@H]2C=C[C@@H](CO)O2)cc1F` gave an IC50 of 85.8 µM.

For another test, the system named is 9L. The test can be described thus: Tested in vitro for anticancer activity against 9L cells. The settings on record: Rattus norvegicus. Type of test: functional, cell-based. Put shortly:
as §1
The compound `O=C1NC(O)C(F)=CN1[C@H]1C=C[C@@H](CO)O1` (some centres not stated) showed an IC50 of 1200 nM.

A further test has as its system CCRF-CEM. As to the kind of experiment: Tested in vitro for anticancer activity against CEM cells. Type of test: functional, cell-based. As to conditions: Homo sapiens.
`O=C1NC(O)C(F)=CN1[C@H]1C=C[C@@H](CO)O1` (some centres not stated) had a 50% inhibitory concentration (IC50) of 9.1 µM.

Take `Nc1nc(=O)n([C@H]2C=C[C@@H](CO)O2)cc1I`: 107 µM corresponded to half-maximal inhibition (IC50).

As to `CCCCC(=O)OC[C@@H]1C=C[C@H](n2cc(F)c(N)nc2=O)O1`, half-maximal inhibition (IC50) was put at 124 µM.

Compound `Nc1nc(=O)n([C@@H]2C=C[C@H](CO)O2)cc1F` [ELVUCITABINE] displayed a half-inhibitory concentration (IC50) of 0.46 µM.

`O=c1[nH]c(=O)n([C@@H]2C=C[C@@H](CO)O2)cc1F` registered a 50% inhibitory concentration (IC50) of 11.4 µM.

A further test has as its system PC-3. The test can be described thus: Tested in vitro for anticancer activity against PC-3 cells. The test is classed as functional, cell-based. The settings on record: Homo sapiens.
As for `O=C1NC(O)C(F)=CN1[C@H]1C=C[C@@H](CO)O1` (some centres not stated), the IC50 came out at 63 µM.

In the case of `Nc1nc(=O)n([C@H]2C=C[C@@H](CO)O2)cc1I`, the IC50 is above 100 µM.

`CCCCC(=O)OC[C@@H]1C=C[C@H](n2cc(F)c(N)nc2=O)O1` yielded an IC50 above 100 µM.

Turning to `Nc1nc(=O)n([C@@H]2C=C[C@H](CO)O2)cc1F` [ELVUCITABINE], the half-inhibitory concentration (IC50) is above 100 µM.

In turn, `O=c1[nH]c(=O)n([C@@H]2C=C[C@@H](CO)O2)cc1F` had an IC50 above 100 µM.

The subject of another test is Human immunodeficiency virus 1. As to the kind of experiment: (§2) Tested in vitro for anti HIV-1 activity against PBM cells. As to conditions: Human immunodeficiency virus 1, PBMC. The test is classed as functional.
Usually EC90 stands for the concentration at which the effect reaches the 90% level. On to `O=C1NC(O)C(F)=CN1[C@H]1C=C[C@@H](CO)O1` (some centres not stated), for which the EC90 was determined as 23 µM.

In the case of `Nc1nc(=O)n([C@H]2C=C[C@@H](CO)O2)cc1I`, the 90% effect concentration (EC90) was above 10 µM.

Regarding `CCCCC(=O)OC[C@@H]1C=C[C@H](n2cc(F)c(N)nc2=O)O1`, it took 0.34 µM to reach the 90% level (EC90).

Consider `Nc1nc(=O)n([C@@H]2C=C[C@H](CO)O2)cc1F` [ELVUCITABINE], for which the EC90 stood at 0.16 µM.

Consider `O=c1[nH]c(=O)n([C@@H]2C=C[C@@H](CO)O2)cc1F`, for which the EC90 amounted to 23 µM.

Test system in the next test: not listed separately
As to the kind of experiment: Tested in vitro for cytotoxicity against PBM cells. The test is classed as functional, cell-based. The settings on record: Homo sapiens, PBMC.
`O=C1NC(O)C(F)=CN1[C@H]1C=C[C@@H](CO)O1` (some centres not stated) yielded an IC50 of 32.2 µM.

For `Nc1nc(=O)n([C@H]2C=C[C@@H](CO)O2)cc1I`, the IC50 was determined as 98.3 µM.

With `CCCCC(=O)OC[C@@H]1C=C[C@H](n2cc(F)c(N)nc2=O)O1`, the IC50 was above 100 µM.

Regarding `Nc1nc(=O)n([C@@H]2C=C[C@H](CO)O2)cc1F` [ELVUCITABINE], half-maximal inhibition (IC50) was put at 12.9 µM.

The compound `O=c1[nH]c(=O)n([C@@H]2C=C[C@@H](CO)O2)cc1F` yielded an IC50 of 47.4 µM.

The test system of a further test is Human immunodeficiency virus 1. The description is as §2. The settings on record: Human immunodeficiency virus 1, PBMC. The test is classed as functional, organism-based.
A word on the EC50: it is the concentration needed to bring the measured effect to its halfway point. In the case of `O=C1NC(O)C(F)=CN1[C@H]1C=C[C@@H](CO)O1` (some centres not stated), the response was half-maximal at 7.9 µM (EC50).

For the compound `Nc1nc(=O)n([C@H]2C=C[C@@H](CO)O2)cc1I`, the EC50 is above 10 µM.

Regarding `CCCCC(=O)OC[C@@H]1C=C[C@H](n2cc(F)c(N)nc2=O)O1`, a half-maximal response (EC50) required 0.056 µM.

In turn, `Nc1nc(=O)n([C@@H]2C=C[C@H](CO)O2)cc1F` [ELVUCITABINE] showed a concentration for a half-maximal effect (EC50) of 0.034 µM.

`O=c1[nH]c(=O)n([C@@H]2C=C[C@@H](CO)O2)cc1F`: a half-maximal effect (EC50) was put at 7.5 µM.
